Cytotoxicity data for 94 molecules are collected here from ChEMBL document CHEMBL4513216, “Probing the Open Global Health Chemical Diversity Library for Multistage-Active Starting Points for Next-Generation Antimalarials” (ACS Infect Dis, 2020).

Molecules are shown by their SMILES.

The nature of this data set: Toxicity liver stage against HepG2, at 10uM. In kind it is cell-based. Further details: test concentration 10 uM, cell line HepG2-A16-CD81EGFP. As to conditions: human, HepG2-A16-CD81EGFP cells; read-out: INHIBITION
An outline of the steps: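 Uninfected HepG2-A16-CD81EGFP cells, 3 × 10^3 per well, 1536-well, plated on prespotted compound at 10 μM final, parasite-free screening media added to match infected plates; puromycin 10 μM positive, DMSO 0.5% negative; run in parallel with 48 h PbLuc assay at 37 °C, 5% CO2; viability by CellTiter-Glo luminescence, normalized to controls.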
As for `CS(=O)(=O)N1C[C@@H](F)[C@@H](OCc2nc3ccccc3o2)C1`, the cytotoxicity at 10 µM was -4.47%.

`COc1ccc(-c2c[nH]c([C@@H]3COCCN3)n2)cc1`: the cytotoxicity at 10 µM was -4.84%.

Regarding `CN(C)c1cc(N2CCN(c3ccccn3)CC2)ncn1`, the cytotoxicity at 10 µM is -2.71%.

Turning to `CCCS(=O)(=O)N1CC(=O)N(Cc2ccccc2OC)CC(O)C1` (centres undefined), the cytotoxicity at 10 µM is -7.44%.

`CC(C)CNC(=O)CNC(=O)c1nc(Cc2c(Cl)cccc2Cl)no1`: the cytotoxicity at 10 µM worked out at 9.11%. `CN1C(=O)CCc2cc(NC(=O)C3CC3)ccc21`: the cytotoxicity at 10 µM came to 0.696%. For `O=S(=O)(NCCNc1cc(-n2cccn2)ncn1)c1cccs1` the value was -6.58%; for `N#Cc1ccc(C(=O)N2CCCSCC2CN2CCCC2)cc1` (centres undefined), 10.1%. For `Cn1nc(CNC(=O)c2ccc3c(c2)OCO3)c2c1CCOC2`, the cytotoxicity at 10 µM is -1.82%. Next, `O=C1CCC2(CCCN(C(=O)c3ccco3)CC2)N1` (centres undefined): 3.17%; `Cc1ccc(CN2C[C@H]3CN(CC4CCN(C)CC4)C(=O)[C@H]3C2)s1`: 2.5%. Consider `O=C1C[C@H]2[C@H](CCN2C(=O)c2cc[nH]n2)N1Cc1cccnc1`, for which the cytotoxicity at 10 µM is 3.03%.

As to `Cc1cnc(N2CCC3(CC2)CCN(c2cncnc2)C3=O)nc1`, the cytotoxicity at 10 µM was -13%.

For the molecule `CCN1CC2(CC1=O)CN(C(C)=O)CCN(S(=O)(=O)CC)C2` (centres undefined), the cytotoxicity at 10 µM is -2.02%. Next, `CN(C)S(=O)(=O)N1C[C@H]2CCC[C@@]2(COCC2CCOCC2)C1`: 7.45%; `CCn1cc2c(n1)C(COCC1CC1)CN(c1ccc(C)nn1)C2` (centres undefined): 12.8%. Next, `O=C(C1CN(c2ncc(F)cn2)CC12CCOCC2)N1CCOCC1` (centres undefined): 13.6%; `Cc1cc(C(=O)N2CCc3ncnc(-c4cnn(C)c4)c3CC2)c(C)o1`: 4.5%; `CS(=O)(=O)N1CCc2sc(C(=O)NCc3ccncc3)cc21`: 2.93%. For the molecule `c1ccc(OCC2CC3(CCN(CC4CCOCC4)CC3)CO2)nc1` (centres undefined), the cytotoxicity at 10 µM is -1.37%. Next, `O=C1CC[C@H]2[C@H](CCN2C(=O)N2CCCC2)N1Cc1ccncc1`: -2.04%; `COc1ccc(-c2csc(N)c2C#N)cc1`: 4.07%. For `CSc1nnc(C2CCN(C(=O)N3CCOCC3)CC2)n1C(C)C` the value was 3.8%; for `Cn1ccnc1C(=O)N1CCOC(Cc2ccccc2Cl)C1` (centres undefined), -12.2%. As for `CCC(CC)C(=O)N1CCC(c2nn(CCN)c3nccnc23)C1` (centres undefined), the cytotoxicity at 10 µM is -25.5%. In the case of `Cc1ccc2c(c1)C(=O)NCC1(CCN(C(=O)c3sccc3C)CC1)O2`, the cytotoxicity at 10 µM was -11.7%. Next, `CC(C)N1CCC(Cc2cncc(-c3cc(F)ccc3C(=O)O)n2)CC1`: -8.36%. Next, `Cc1cncc(C2CCN(Cc3cccn3C)CC2)n1`: -6.94%; `O=C1CCCN1CCCC(=O)N1CCCC(Cc2cccnc2)C1` (centres undefined): -4.5%; `CC(C)c1nccn1-c1cncc(C2CCCN(C3CCCC3)C2)n1` (centres undefined): -6.63%.

As to `Cc1ccc(C(=O)N2CCC3(CC(N(C)c4ccncn4)C3)C2)cn1` (centres undefined), the cytotoxicity at 10 µM is -6.11%. For `Cc1nc(-c2ccc(C(=O)O)cc2)cc(C2CCCN(C(C)C)C2)n1` (centres undefined) the value was -10.2%; for `COc1cccc(CN(C)C(=O)c2csc(-c3nnc[nH]3)n2)c1`, -14.4%. For `N#CC(NC(=O)CCCOc1cccnc1)c1ccccc1Cl` (centres undefined) the value was 4.26%.

For `Cn1cc(S(=O)(=O)N(Cc2ccc(F)cc2F)C2CC2)cc1C(N)=O`, the cytotoxicity at 10 µM was 5.68%. Take `CN(CCc1ccccn1)CCc1nccs1`: the cytotoxicity at 10 µM amounted to 2.01%. Regarding `CN(CC(=O)NC(c1ccc(F)cc1)C(F)(F)F)S(C)(=O)=O` (centres undefined), the cytotoxicity at 10 µM was -11.9%. As for `Cc1nsc(N2CCN(CC(=O)NCc3ccc(F)cc3)CC2)n1`, the cytotoxicity at 10 µM is -6.84%. For `CC(NC(=O)c1ccc(=O)n(C)c1)c1ccc(OCC2CC2)c(F)c1` (centres undefined) the value was 9.8%. As for `Cc1ccc(C(=O)N(C)Cc2csc(C)n2)c(=O)[nH]1`, the cytotoxicity at 10 µM is 3.97%.

For the molecule `Cc1nc(CN(C)C2CCN(Cc3nc(C4CC4)no3)C2)no1` (centres undefined), the cytotoxicity at 10 µM is -5.29%. Regarding `CCc1nsc(NC2CC(=O)N(C3CC3)C2)n1` (centres undefined), the cytotoxicity at 10 µM was found to be 9.43%.

For the molecule `CCN(C)CC1CCN(C(=O)NCCC2Cc3ccccc3C2)C1` (centres undefined), the cytotoxicity at 10 µM came to 0.458%. For `CNC(=O)C(C)NC(=O)c1ccc(Oc2cccnc2)cc1` (centres undefined) the value was 6.32%.

Regarding `CN(Cc1nccn1CC(F)(F)F)C(=O)c1cccc(C#N)c1`, the cytotoxicity at 10 µM worked out at 5.4%.

In the case of `Cc1cn(-c2ccccc2)nc1NS(=O)(=O)c1cccc(C(=O)O)c1`, the cytotoxicity at 10 µM is -10.3%. As to `CCN1CCCC1CN(CCN(C)C)S(=O)(=O)c1ccc(C#N)cc1` (centres undefined), the cytotoxicity at 10 µM is -28.3%.

As to `COCC1CN(S(=O)(=O)c2cccc(F)c2)Cc2nccn2C1` (centres undefined), the cytotoxicity at 10 µM is -103%. Next, `O=C(NCc1ccccn1)[C@@]12CCO[C@@H]1CCN(c1ncccn1)C2`: -98.4%; `O=C(NC1CCc2c(ccc(=O)n2CC2CC2)C1)c1cscn1` (centres undefined): -104%; `CCS(=O)(=O)N1CCC2(CCN(C(=O)c3cccs3)CC2)CC1`: -99.9%.

Turning to `OCCNc1nccc(-c2c[nH]nc2-c2ccncc2)n1`, the cytotoxicity at 10 µM was -9.52%. `Cc1cc(C)c(C(=O)NC2CCN(c3ncccc3C#N)CC2)c(=O)[nH]1`: the cytotoxicity at 10 µM stood at 7.24%. Regarding `Cc1nnc(SCCCNC(=O)Cc2ccc3c(c2)OCO3)s1`, the cytotoxicity at 10 µM turned out to be 7.75%. Next, `CSCCC1c2nc[nH]c2CCN1Cc1ccccc1C#N` (centres undefined): -1.57%; `Cc1ccc(OC2(C(=O)NC(C)c3csc(C)n3)CCNCC2)cc1` (centres undefined): -0.432%; `CSc1ccc(C(C(=O)O)N2CCOCC2)cc1` (centres undefined): 0.324%. In the case of `COCCCN1C(=O)CC[C@H]2CN(c3nc4ccccc4s3)CC[C@H]21`, the cytotoxicity at 10 µM is -9.59%. Regarding `Cc1nc(C2CCN(C(=O)c3ccc(Cl)s3)CC2)cc(=O)[nH]1`, the cytotoxicity at 10 µM was -0.243%. Next, `CCC(C)N(Cc1c[nH]c(C)n1)Cc1ccccc1Cl` (centres undefined): 24.2%; `O=C(Cc1ccc(F)cc1Cl)N1CC[C@H](CO)[C@@H](O)C1`: 8.08%. Next, `OCC1(O)CCCN(Cc2noc(-c3ccccc3)n2)CC1` (centres undefined): -2.72%; `COCCN1CCCC(O)(CN2CCN(c3cnccn3)CC2)C1=O` (centres undefined): 4.04%. For `CCCC1C=CCN1C(=O)c1cc(COc2ccc3c(c2)OCO3)[nH]n1` (centres undefined) the value was 1.99%. For the molecule `CCCN1CC2(CCN(C)CC2)CC1C(=O)NCCn1nc(C)nc1C` (centres undefined), the cytotoxicity at 10 µM came to 2.7%.

As to `CN(c1ccc(C(=O)NCCCN2CCCC2)c(Cl)c1)S(C)(=O)=O`, the cytotoxicity at 10 µM is -10%.

On to `COc1cc(F)ccc1C(C(=O)O)N(C)CCN1CCCC1` (centres undefined), for which the cytotoxicity at 10 µM was -13.4%.

`COc1cnc(N2CC(N3CCOCC3)C2)nc1-c1ccnn1C`: the cytotoxicity at 10 µM worked out at 6.24%. For `COc1cccc2c1OCC(C(=O)N(C)CCCc1cnn(C)c1)C2` (centres undefined) the value was -2.98%; for `Cc1ncccc1Oc1nccnc1C1CCN(C(C)C)CC1`, -6.05%; for `O=C(c1n[nH]c(=O)c2ccccc12)N1CCCCC1c1ccn[nH]1` (centres undefined), -0.285%. `O=C(Nc1cc(F)ccc1OCC1CCCO1)N1CCSCC1` (centres undefined): the cytotoxicity at 10 µM is -1.79%. As for `Cc1cc(C)cc(CNC(c2ccccc2)c2nccn2C)c1` (centres undefined), the cytotoxicity at 10 µM is -13%.

Take `Cc1ncc2c(n1)CN(Cc1nc(Cc3ccccc3)no1)CC2`: the cytotoxicity at 10 µM was -12.4%. For `Cc1cnn(CC2CCCN2Cc2nnc(-c3ccccc3)o2)c1` (centres undefined) the value was -9.86%. Take `CCOc1ncccc1CNC(=O)N1CCCC1c1ccsc1` (centres undefined): the cytotoxicity at 10 µM was -7.69%. Next, `Cc1ccc(CN2CCC(NC(=O)c3scnc3C)CC2)cc1`: -4.1%. For `CC(C)c1ncc2c(n1)CN(CCCc1nc3ccccc3o1)CC2` the value was -13.2%; for `c1ccc(OCCN2CCCCC2Cn2cncn2)cc1` (centres undefined), -15.7%; for `c1csc(-c2nc(CN3CCOC(Cn4cncn4)C3)cs2)c1` (centres undefined), -3.91%. Consider `Cc1csc(N2CCN(CC(=O)Nc3nncs3)CC2C)n1` (centres undefined), for which the cytotoxicity at 10 µM is -7.44%. Next, `CCC(CC)C(CNC(=O)Nc1ccc(C)cc1)N1CCOCC1` (centres undefined): -5.9%; `Cc1nc(C2CCCN(C(=O)C(C)(C)n3cc(Cl)cn3)C2)no1` (centres undefined): -2.09%. Next, `Cc1cc(C[C@@H]2CCC[C@H]2NCc2ccc(C(F)(F)F)cc2)on1`: -10.1%; `O=C(C[C@@H]1COC[C@H]2CN(Cc3ccccc3)C[C@@H]12)N1CCCC1`: 2.03%. As for `COCC1CC2(CCN(C(N)=O)CC2)CN1Cc1csc(C)n1` (centres undefined), the cytotoxicity at 10 µM amounted to 8.98%. In the case of `O=C(c1ccc(F)cc1)N1C[C@H]2CCC[C@@]2(COCc2ccccn2)C1`, the cytotoxicity at 10 µM was 2.06%. For `CCS(=O)(=O)N1CCC2(CC1)CC1(CCN(CCOC)CC1)C(=O)N2C` the value was 0.503%; for `COCCn1c2c(ccc1=O)CC(NCc1cccnc1OC)CC2` (centres undefined), -106%; for `CCN1CCC2(C=C(C(=O)N(C)C)c3ccccc32)CC1`, -101%. For `Cc1nc(CN2CC[C@H]3[C@H]2CCN3c2nncs2)cs1`, the cytotoxicity at 10 µM came out at 5.2%.

Turning to `Cc1ccc2c(c1)C1(CCNCC1)CN2C(=O)CN(C)C`, the cytotoxicity at 10 µM turned out to be 0.513%. Turning to `CS(=O)(=O)N1C[C@H]2CC[C@@H](C1)N(C(=O)CCc1n[nH]c3c1CCCC3)C2`, the cytotoxicity at 10 µM turned out to be 11%. On to `CN1[C@@H]2CC[C@H]1CN(C(=O)c1ccc(-c3ccccc3)[nH]1)CC2`, for which the cytotoxicity at 10 µM is -0.372%.
